Data: ChEMBL document CHEMBL5058577, “EUbOPEN Chemogenomics Library 2 (Multiplex)” (2022)

Test system: U2OS
Experiment: Multiplex assay against U2OS
Assay type: toxicity, cell-based
Details: human
In short: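 Live cells carried four stains from seeding: Hoechst33342, BioTracker Green Microtubule Cytoskeleton Dye, MitoTracker Red and Annexin V Alexa Fluor 680. They were imaged on a CQ1 microscope at 37°C and 5% CO2 after compound addition. Using CellPathfinder machine-learning gating, cells were split into Hoechst high-intensity objects or normal cells, normal cells into healthy, pyknosed or fragmented nuclei, and pyknosed cells into mitotic or apoptotic; tubulin, mitochondrial-mass and membrane-permeability phenotypes are per cents of healthy-nucleus cells.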

[1] = 12 h, 1 µM, compound concentration 1 uM, replicate 1
[2] = 12 h, 1 µM, compound concentration 1 uM, replicate 2
[3] = 12 h, 10 µM, compound concentration 10 uM, replicate 1
[4] = 12 h, 10 µM, compound concentration 10 uM, replicate 2
[5] = 24 h, 1 µM, compound concentration 1 uM, replicate 1
[6] = 24 h, 1 µM, compound concentration 1 uM, replicate 2
[7] = 24 h, 10 µM, compound concentration 10 uM, replicate 1
[8] = 24 h, 10 µM, compound concentration 10 uM, replicate 2
[9] = 48 h, 1 µM, compound concentration 1 uM, replicate 1
[10] = 48 h, 1 µM, compound concentration 1 uM, replicate 2
[11] = 48 h, 10 µM, compound concentration 10 uM, replicate 1
[12] = 48 h, 10 µM, compound concentration 10 uM, replicate 2

CN(C)C/C=C/C(=O)Nc1ccc(C(=O)N2CCCC(Nc3ncc(Cl)c(-c4c[nH]c5ccccc45)n3)C2)cc1 (stereo unspecified)
Population Apoptotic (%) [1]: 77%
Population Fragmented Nuclei (%) [1]: 31%
Population Healthy Nuclei (%) [1]: 60%
Population Hoechst High Intensity Objects (%) [1]: 2%
Population Membrane Permeable-Phenotype (%) [1]: 5%
Population Mitochondria Different-Phenotype (%) [1]: 3%
Population Mitotic Cells (%) [1]: 22%
Population Normal (%) [1]: 97%
Population Pyknosed Nuclei (%) [1]: 8%
Population Tubulin-Different-Phenotype (%) [1]: 4%
Total Cell Count [1]: 228
Population Apoptotic (%) [2]: 83%
Population Fragmented Nuclei (%) [2]: 18%
Population Healthy Nuclei (%) [2]: 77%
Population Hoechst High Intensity Objects (%) [2]: 0%
Population Membrane Permeable-Phenotype (%) [2]: 6%
Population Mitochondria Different-Phenotype (%) [2]: 5%
Population Mitotic Cells (%) [2]: 16%
Population Normal (%) [2]: 99%
Population Pyknosed Nuclei (%) [2]: 4%
Population Tubulin-Different-Phenotype (%) [2]: 8%
Total Cell Count [2]: 139
Population Apoptotic (%) [3]: 80%
Population Fragmented Nuclei (%) [3]: 31%
Population Healthy Nuclei (%) [3]: 47%
Population Hoechst High Intensity Objects (%) [3]: 5%
Population Membrane Permeable-Phenotype (%) [3]: 33%
Population Mitochondria Different-Phenotype (%) [3]: 40%
Population Mitotic Cells (%) [3]: 20%
Population Normal (%) [3]: 94%
Population Pyknosed Nuclei (%) [3]: 20%
Population Tubulin-Different-Phenotype (%) [3]: 49%
Total Cell Count [3]: 233
Population Apoptotic (%) [4]: 75%
Population Fragmented Nuclei (%) [4]: 25%
Population Healthy Nuclei (%) [4]: 54%
Population Hoechst High Intensity Objects (%) [4]: 2%
Population Membrane Permeable-Phenotype (%) [4]: 23%
Population Mitochondria Different-Phenotype (%) [4]: 42%
Population Mitotic Cells (%) [4]: 25%
Population Normal (%) [4]: 97%
Population Tubulin-Different-Phenotype (%) [4]: 37%
Total Cell Count [4]: 121
Population Apoptotic (%) [5]: 93%
Population Fragmented Nuclei (%) [5]: 34%
Population Healthy Nuclei (%) [5]: 53%
Population Hoechst High Intensity Objects (%) [5]: 2%
Population Membrane Permeable-Phenotype (%) [5]: 7%
Population Mitochondria Different-Phenotype (%) [5]: 2%
Population Mitotic Cells (%) [5]: 6%
Population Normal (%) [5]: 97%
Population Pyknosed Nuclei (%) [5]: 11%
Population Tubulin-Different-Phenotype (%) [5]: 6%
Total Cell Count [5]: 271
Population Apoptotic (%) [6]: 100%
Population Fragmented Nuclei (%) [6]: 21%
Population Healthy Nuclei (%) [6]: 67%
Population Hoechst High Intensity Objects (%) [6]: 0%
Population Membrane Permeable-Phenotype (%) [6]: 8%
Population Mitotic Cells (%) [6]: 0%
Population Normal (%) [6]: 99%
Population Tubulin-Different-Phenotype (%) [6]: 5%
Total Cell Count [6]: 164
Population Apoptotic (%) [7]: 87%
Population Fragmented Nuclei (%) [7]: 39%
Population Healthy Nuclei (%) [7]: 35%
Population Hoechst High Intensity Objects (%) [7]: 9%
Population Membrane Permeable-Phenotype (%) [7]: 22%
Population Mitochondria Different-Phenotype (%) [7]: 33%
Population Mitotic Cells (%) [7]: 12%
Population Normal (%) [7]: 90%
Population Pyknosed Nuclei (%) [7]: 25%
Population Tubulin-Different-Phenotype (%) [7]: 29%
Total Cell Count [7]: 239
Population Apoptotic (%) [8]: 97%
Population Fragmented Nuclei (%) [8]: 31%
Population Hoechst High Intensity Objects (%) [8]: 5%
Population Membrane Permeable-Phenotype (%) [8]: 21%
Population Mitochondria Different-Phenotype (%) [8]: 28%
Population Mitotic Cells (%) [8]: 2%
Population Normal (%) [8]: 94%
Population Pyknosed Nuclei (%) [8]: 32%
Population Tubulin-Different-Phenotype (%) [8]: 17%
Total Cell Count [8]: 135
Population Apoptotic (%) [9]: 94%
Population Fragmented Nuclei (%) [9]: 29%
Population Healthy Nuclei (%) [9]: 60%
Population Hoechst High Intensity Objects (%) [9]: 3%
Population Membrane Permeable-Phenotype (%) [9]: 10%
Population Mitochondria Different-Phenotype (%) [9]: 3%
Population Mitotic Cells (%) [9]: 5%
Population Normal (%) [9]: 96%
Population Pyknosed Nuclei (%) [9]: 10%
Population Tubulin-Different-Phenotype (%) [9]: 5%
Total Cell Count [9]: 339
Population Apoptotic (%) [10]: 96%
Population Fragmented Nuclei (%) [10]: 10%
Population Healthy Nuclei (%) [10]: 77%
Population Membrane Permeable-Phenotype (%) [10]: 3%
Population Mitotic Cells (%) [10]: 3%
Population Pyknosed Nuclei (%) [10]: 12%
Population Tubulin-Different-Phenotype (%) [10]: 3%
Total Cell Count [10]: 221
Population Apoptotic (%) [11]: 100%
Population Fragmented Nuclei (%) [11]: 50%
Population Healthy Nuclei (%) [11]: 17%
Population Hoechst High Intensity Objects (%) [11]: 15%
Population Membrane Permeable-Phenotype (%) [11]: 47%
Population Mitochondria Different-Phenotype (%) [11]: 27%
Population Mitotic Cells (%) [11]: 0%
Population Normal (%) [11]: 84%
Population Pyknosed Nuclei (%) [11]: 32%
Population Tubulin-Different-Phenotype (%) [11]: 38%
Total Cell Count [11]: 251
Population Healthy Nuclei (%) [12]: 18%
Population Hoechst High Intensity Objects (%) [12]: 9%
Population Membrane Permeable-Phenotype (%) [12]: 26%
Population Mitochondria Different-Phenotype (%) [12]: 19%
Population Normal (%) [12]: 90%
Population Pyknosed Nuclei (%) [12]: 31%
Population Tubulin-Different-Phenotype (%) [12]: 23%
Total Cell Count [12]: 157

Cc1cc(=O)n(C)c2cc(N3C(=O)CC[C@H](NS(=O)(=O)CC(C)C)[C@H]3c3ccc(Cl)cc3)ccc12
Population Apoptotic (%) [1]: 87%
Population Fragmented Nuclei (%) [1]: 24%
Population Healthy Nuclei (%) [1]: 66%
Population Hoechst High Intensity Objects (%) [1]: 3%
Population Membrane Permeable-Phenotype (%) [1]: 3%
Population Mitochondria Different-Phenotype (%) [1]: 1%
Population Mitotic Cells (%) [1]: 12%
Population Normal (%) [1]: 96%
Population Pyknosed Nuclei (%) [1]: 9%
Population Tubulin-Different-Phenotype (%) [1]: 1%
Total Cell Count [1]: 263
Population Apoptotic (%) [2]: 63%
Population Fragmented Nuclei (%) [2]: 21%
Population Healthy Nuclei (%) [2]: 68%
Population Hoechst High Intensity Objects (%) [2]: 1%
Population Membrane Permeable-Phenotype (%) [2]: 2%
Population Mitochondria Different-Phenotype (%) [2]: 2%
Population Mitotic Cells (%) [2]: 36%
Population Normal (%) [2]: 98%
Population Pyknosed Nuclei (%) [2]: 10%
Total Cell Count [2]: 110
Population Apoptotic (%) [3]: 57%
Population Fragmented Nuclei (%) [3]: 21%
Population Healthy Nuclei (%) [3]: 55%
Population Hoechst High Intensity Objects (%) [3]: 5%
Population Membrane Permeable-Phenotype (%) [3]: 63%
Population Mitochondria Different-Phenotype (%) [3]: 44%
Population Mitotic Cells (%) [3]: 42%
Population Normal (%) [3]: 94%
Population Pyknosed Nuclei (%) [3]: 23%
Population Tubulin-Different-Phenotype (%) [3]: 65%
Total Cell Count [3]: 240
Population Fragmented Nuclei (%) [4]: 16%
Population Healthy Nuclei (%) [4]: 60%
Population Hoechst High Intensity Objects (%) [4]: 3%
Population Membrane Permeable-Phenotype (%) [4]: 35%
Population Mitochondria Different-Phenotype (%) [4]: 68%
Population Normal (%) [4]: 96%
Population Tubulin-Different-Phenotype (%) [4]: 60%
Total Cell Count [4]: 83
Population Apoptotic (%) [5]: 74%
Population Fragmented Nuclei (%) [5]: 20%
Population Healthy Nuclei (%) [5]: 68%
Population Hoechst High Intensity Objects (%) [5]: 3%
Population Membrane Permeable-Phenotype (%) [5]: 6%
Population Mitochondria Different-Phenotype (%) [5]: 3%
Population Mitotic Cells (%) [5]: 25%
Population Normal (%) [5]: 96%
Population Pyknosed Nuclei (%) [5]: 11%
Population Tubulin-Different-Phenotype (%) [5]: 4%
Total Cell Count [5]: 322
Population Apoptotic (%) [6]: 82%
Population Fragmented Nuclei (%) [6]: 18%
Population Healthy Nuclei (%) [6]: 69%
Population Hoechst High Intensity Objects (%) [6]: 1%
Population Membrane Permeable-Phenotype (%) [6]: 9%
Population Mitochondria Different-Phenotype (%) [6]: 2%
Population Mitotic Cells (%) [6]: 17%
Population Normal (%) [6]: 98%
Population Tubulin-Different-Phenotype (%) [6]: 6%
Total Cell Count [6]: 146
Population Apoptotic (%) [7]: 71%
Population Fragmented Nuclei (%) [7]: 20%
Population Healthy Nuclei (%) [7]: 56%
Population Hoechst High Intensity Objects (%) [7]: 5%
Population Membrane Permeable-Phenotype (%) [7]: 25%
Population Mitochondria Different-Phenotype (%) [7]: 40%
Population Mitotic Cells (%) [7]: 28%
Population Normal (%) [7]: 94%
Population Pyknosed Nuclei (%) [7]: 23%
Population Tubulin-Different-Phenotype (%) [7]: 28%
Total Cell Count [7]: 262
Population Apoptotic (%) [8]: 81%
Population Fragmented Nuclei (%) [8]: 26%
Population Healthy Nuclei (%) [8]: 62%
Population Hoechst High Intensity Objects (%) [8]: 2%
Population Membrane Permeable-Phenotype (%) [8]: 36%
Population Mitochondria Different-Phenotype (%) [8]: 59%
Population Mitotic Cells (%) [8]: 18%
Population Normal (%) [8]: 97%
Population Pyknosed Nuclei (%) [8]: 10%
Population Tubulin-Different-Phenotype (%) [8]: 50%
Total Cell Count [8]: 108
Population Apoptotic (%) [9]: 77%
Population Fragmented Nuclei (%) [9]: 14%
Population Healthy Nuclei (%) [9]: 73%
Population Hoechst High Intensity Objects (%) [9]: 1%
Population Membrane Permeable-Phenotype (%) [9]: 4%
Population Mitochondria Different-Phenotype (%) [9]: 3%
Population Mitotic Cells (%) [9]: 22%
Population Normal (%) [9]: 98%
Population Pyknosed Nuclei (%) [9]: 11%
Population Tubulin-Different-Phenotype (%) [9]: 2%
Total Cell Count [9]: 508
Population Apoptotic (%) [10]: 95%
Population Fragmented Nuclei (%) [10]: 15%
Population Membrane Permeable-Phenotype (%) [10]: 6%
Population Mitochondria Different-Phenotype (%) [10]: 5%
Population Mitotic Cells (%) [10]: 5%
Population Pyknosed Nuclei (%) [10]: 10%
Population Tubulin-Different-Phenotype (%) [10]: 4%
Total Cell Count [10]: 199
Population Apoptotic (%) [11]: 84%
Population Fragmented Nuclei (%) [11]: 25%
Population Healthy Nuclei (%) [11]: 51%
Population Hoechst High Intensity Objects (%) [11]: 6%
Population Membrane Permeable-Phenotype (%) [11]: 15%
Population Mitochondria Different-Phenotype (%) [11]: 15%
Population Mitotic Cells (%) [11]: 15%
Population Normal (%) [11]: 93%
Population Pyknosed Nuclei (%) [11]: 22%
Population Tubulin-Different-Phenotype (%) [11]: 10%
Total Cell Count [11]: 331
Population Apoptotic (%) [12]: 71%
Population Fragmented Nuclei (%) [12]: 21%
Population Healthy Nuclei (%) [12]: 60%
Population Hoechst High Intensity Objects (%) [12]: 5%
Population Membrane Permeable-Phenotype (%) [12]: 30%
Population Mitochondria Different-Phenotype (%) [12]: 35%
Population Mitotic Cells (%) [12]: 28%
Population Normal (%) [12]: 94%
Population Pyknosed Nuclei (%) [12]: 18%
Population Tubulin-Different-Phenotype (%) [12]: 23%
Total Cell Count [12]: 120
